# Measurements taken from ChEMBL document CHEMBL2424641, “Synthesis and evaluation of novel radioligands for positron emission tomography imaging of the orexin-2 receptor” (J Med Chem, 2013).
# Key:
# Brain [1] = experiment: Ex vivo drug metabolism in P-gp-knockout rat brain assessed as retention time at 330 MBq after 30 min by HPLC chromatogram analysis; format: ADME, tissue-based; settings: 0.5 h
# Procedure, shortened: (§1)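 Mdr1a-knockout rat (450 g) given [11C] tracer 330 MBq iv and decapitated at 30 min. Plasma deproteinised with MeCN; half-brain homogenised in 50% aqueous MeCN and deproteinised. Supernatants run on C18 radio-HPLC (MeCN/H2O/TEA 5/5/0.01, 1.5 mL/min). Parent % = parent peak area/total peak area × 100, decay corrected; n = 1.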
# [2] = Drug uptake in rhesus monkey neocortex at 115.5 MBq, iv after >30 seconds by PET analysis; format: ADME, organism-based, Macaca mulatta; settings: in vivo
# Procedure, shortened: (§2)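 A single rhesus monkey, thiamylal induction then 1.5% isoflurane; 90 min 3D dynamic PET after transmission scan; [11C] tracer bolus via crural vein (115.5 MBq at baseline; 87.7 MBq after tariquidar 8 mg/kg iv over 10 min, 0.25 h before). ROIs on individual MRI; decay-corrected %SUV.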
# [3] = Drug uptake in P-gp-knockout rat neocortex at 78.7 to 189.8 MBq, iv after 90 mins by PET analysis in presence of 10 mg/kg, po unlabeled compound; format: ADME, organism-based; parameters: dose 10 mg/kg, route oral; settings: in vivo, 1.5 h
# Procedure, shortened: (§3)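 Male Mdr1a-knockout rats (410−500 g) under 1.5% isoflurane at 37 °C; [11C] tracer 78.7−189.8 MBq by tail vein. 90 min list-mode microPET scan with filtered back-projection; ROIs drawn on MRI template; decay-corrected %ID/mL, n = 3. Blocking: unlabeled compound 10 mg/kg po in 5% DMSO/10% cremophor in 10 mM HCl, given 1 h before tracer.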
# Hippocampus [4] = experiment: Drug uptake in rhesus monkey hippocampus at 115.5 MBq, iv after >30 seconds by PET analysis; format: ADME, organism-based, Macaca mulatta; settings: in vivo; procedure, shortened: as §2
# Hippocampus [5] = experiment: Drug uptake in P-gp-knockout rat hippocampus at 78.7 to 189.8 MBq, iv after 90 mins by PET analysis in presence of 10 mg/kg, po unlabeled compound; format: ADME, organism-based; parameters: dose 10 mg/kg, route oral; settings: in vivo, 1.5 h; procedure, shortened: as §3
# [6] = Drug uptake in P-gp-knockout rat neocortex at 78.7 to 189.8 MBq, iv after 90 mins by PET analysis; format: ADME, organism-based; settings: in vivo, 1.5 h; procedure, shortened: as §3
# Thalamus [7] = experiment: Drug uptake in P-gp-knockout rat thalamus at 78.7 to 189.8 MBq, iv after 90 mins by PET analysis in presence of 10 mg/kg, po unlabeled compound; format: ADME, organism-based; parameters: dose 10 mg/kg, route oral; settings: in vivo, 1.5 h; procedure, shortened: as §3
# [8] = Metabolic stability in P-gp-knockout rat plasma assessed as unmetabolized drug level at 330 MBq after 30 min by HPLC chromatogram analysis; format: ADME, cell-free; settings: read-out: Stability; procedure, shortened: as §1
# [9] = Metabolic stability in P-gp-knockout rat brain assessed as unmetabolized drug level at 330 MBq after 30 min by HPLC chromatogram analysis; format: ADME, tissue-based; settings: read-out: Stability; procedure, shortened: as §1
# Hippocampus [10] = experiment: Drug uptake in rhesus monkey hippocampus at 115.5 MBq, iv after 30 seconds by PET analysis; format: ADME, organism-based, Macaca mulatta; settings: in vivo, 0.5 min; procedure, shortened: as §2
# Hippocampus [11] = experiment: Drug uptake in P-gp-knockout rat hippocampus at 78.7 to 189.8 MBq, iv after 90 mins by PET analysis; format: ADME, organism-based; settings: in vivo, 1.5 h; procedure, shortened: as §3
# Brain [12] = experiment: Drug uptake in rhesus monkey brain at 115.5 MBq, iv by PET analysis in presence of tariquidar; format: ADME, organism-based, Macaca mulatta; settings: in vivo
# Cerebellum = experiment: Drug uptake in P-gp-knockout rat cerebellum at 78.7 to 189.8 MBq, iv after 90 mins by PET analysis in presence of 10 mg/kg, po unlabeled compound; format: ADME, organism-based; parameters: dose 10 mg/kg, route oral; settings: in vivo, 1.5 h; procedure, shortened: as §3
# [13] = Drug uptake in rhesus monkey cerebellum at 115.5 MBq, iv after >30 seconds by PET analysis; format: ADME, organism-based, Macaca mulatta; settings: in vivo; procedure, shortened: as §2
# Brain [14] = experiment: Ex vivo drug uptake in P-gp-knockout rat brain assessed as retention time at 330 MBq after 30 min by HPLC chromatogram analysis; format: ADME, tissue-based; settings: 0.5 h; procedure, shortened: as §1
# Thalamus [15] = experiment: Drug uptake in P-gp-knockout rat thalamus at 78.7 to 189.8 MBq, iv after 90 mins by PET analysis; format: ADME, organism-based; settings: in vivo, 1.5 h; procedure, shortened: as §3
# [16] = Drug uptake in rhesus monkey cerebellum at 115.5 MBq, iv after 30 seconds by PET analysis; format: ADME, organism-based, Macaca mulatta; settings: in vivo, 0.5 min; procedure, shortened: as §2
# [17] = Drug uptake in rhesus monkey neocortex at 115.5 MBq, iv after 30 seconds by PET analysis; format: ADME, organism-based, Macaca mulatta; settings: in vivo, 0.5 min; procedure, shortened: as §2
# [18] = Octanol-phosphate buffer partition coefficient, log D of the compound at pH 7.4 by Shake flask method; format: physicochemical
# Procedure, shortened: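 [11C]-labelled compound (about 200 000 cpm) in n-octanol and 0.1 M PBS pH 7.4, vortexed 3 min at rt and centrifuged; weighed aliquots of each phase γ-counted, with the organic layer repartitioned until stable. log D = log(cpm/g octanol ÷ cpm/g PBS); triplicate.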
# [19] = biological target: T1, Orexin/Hypocretin receptor type 1 (Homo sapiens, UniProt O43613); experiment: Displacement of [125I]-orexin-A from human OX1 receptor expressed in CHO cells after 30 mins by liquid scintillation counting analysis; format: cell-based
# T1 sequence (O43613 whole entry): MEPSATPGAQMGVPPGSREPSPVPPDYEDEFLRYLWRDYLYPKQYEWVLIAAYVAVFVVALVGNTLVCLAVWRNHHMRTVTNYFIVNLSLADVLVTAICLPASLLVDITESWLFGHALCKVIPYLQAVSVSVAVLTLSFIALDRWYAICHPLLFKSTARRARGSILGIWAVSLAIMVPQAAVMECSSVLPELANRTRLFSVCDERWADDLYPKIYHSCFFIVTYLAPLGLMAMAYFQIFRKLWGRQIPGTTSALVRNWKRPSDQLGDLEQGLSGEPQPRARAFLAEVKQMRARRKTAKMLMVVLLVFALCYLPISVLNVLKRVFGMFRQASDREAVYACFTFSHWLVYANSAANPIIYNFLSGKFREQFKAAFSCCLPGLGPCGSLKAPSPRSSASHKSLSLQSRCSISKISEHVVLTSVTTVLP
# Procedure, shortened: (§4)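 CHO membranes expressing human OX1R or OX2R (5 μg protein) incubated 30 min at rt with compound and [125I]-orexin A (2 nM stock) in HEPES buffer pH 7.5 with MgCl2, CaCl2, BSA. Nonspecific binding with 10 μM orexin A. Wells washed with HEPES/525 mM NaCl and DPM counted. % inhibition from test, control and nonspecific counts; mean of three wells.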
# [20] = Ratio of flux ratio in pig LLC cells expressing MDR1 to flux ratio on pig LLC-PK1 cells; format: ADME, cell-based, Sus scrofa
# Procedure, shortened: (§5)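 LLC-PK1 and LLC-MDR1 monolayers, 5 days post-seeding, preincubated 2 h at 37 °C in HBSS/10 mM HEPES. Compound added apically or basally, 2 h at 37 °C; opposite side assayed by LC-MS. Papp = Q/t/C0/A; FR = Papp(b→a)/Papp(a→b); corrected FR = FR(LLC-MDR1)/FR(LLC-PK1).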
# [21] = Flux ratio of permeability from apical to basolateral to basolateral to apical side in pig LLC cells expressing MDR1 after 2 hrs; format: ADME, cell-based, Sus scrofa; procedure, shortened: as §5
# LLC-PK1 = experiment: Flux ratio of permeability from apical to basolateral to basolateral to apical side in pig LLC-PK1 cells after 2 hrs; format: ADME, cell-based, Sus scrofa; settings: llc-pk1, 2 h; procedure, shortened: as §5
# Orexin receptor type 2 = biological target: T2, Orexin receptor type 2 (Homo sapiens, UniProt O43614); experiment: Displacement of [125I]-orexin-A from human OX2 receptor expressed in CHO cells after 30 mins by liquid scintillation counting analysis; format: cell-based; procedure, shortened: as §4
# T2 sequence (O43614 whole entry): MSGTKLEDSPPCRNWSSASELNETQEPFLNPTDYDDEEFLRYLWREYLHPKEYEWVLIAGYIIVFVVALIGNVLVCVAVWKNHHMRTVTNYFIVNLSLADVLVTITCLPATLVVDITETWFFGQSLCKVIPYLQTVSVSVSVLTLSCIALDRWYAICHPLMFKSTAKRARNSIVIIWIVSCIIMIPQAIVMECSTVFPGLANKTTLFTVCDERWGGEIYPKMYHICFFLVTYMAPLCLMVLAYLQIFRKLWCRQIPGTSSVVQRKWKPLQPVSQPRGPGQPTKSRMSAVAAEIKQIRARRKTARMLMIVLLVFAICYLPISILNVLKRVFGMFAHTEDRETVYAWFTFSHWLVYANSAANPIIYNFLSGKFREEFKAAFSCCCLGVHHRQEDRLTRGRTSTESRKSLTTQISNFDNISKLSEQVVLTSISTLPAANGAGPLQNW
smiles,measurement,setting,value
Cc1ncc(OC[C@@]2(c3cccc(F)c3)C[C@H]2C(=O)Nc2ccc(F)cn2)c(CO[11CH3])n1,Retention_time,Brain [1],2 min
same,Drug uptake,[2],Not Active
same,Drug uptake,[3],Not Active
same,Drug uptake,Hippocampus [4],Not Active
same,Drug uptake,Hippocampus [5],Not Active
same,Drug uptake,[6],Active
same,Drug uptake,Thalamus [7],Active
same,remaining at 0.5 h,[8],12%
same,remaining at 0.5 h,[9],54%
same,Drug uptake,Hippocampus [10],Active
same,Drug uptake,Hippocampus [11],Active
same,Drug uptake,Brain [12],Active
same,Drug uptake,Cerebellum,Not Active
same,Drug uptake,[13],Not Active
same,Retention_time,Brain [14],5.2 min
same,Drug uptake,Thalamus [15],Active
same,Drug uptake,[16],Active
same,Drug uptake,[17],Active
same,logD,[18],2.97
COc1nc(NC(=O)[C@@H]2C[C@@]2(COc2cnc(C)nc2C)c2cccc(F)c2)ccc1F,Ki,[19],12 nM
same,Ratio,[20],1.21
same,Ratio,[21],0.98
same,Ratio,LLC-PK1,0.81
same,logD,[18],3.6
same,Ki,Orexin receptor type 2,2 nM
